Measurements as given in ChEMBL document CHEMBL1122207, “Antitumor agents. 2. Bisguanylhydrazones of anthracene-9,10-dicarboxaldehydes” (1982).

Assays:
Assay type in all cases: functional
Mus musculus [1] = assay: Percent increase in median life span of BDF1 mice with B-16 melanoma at dose 6 mg/kg administered intraperitoneally; conditions: BDF1, B16, ip, route intraperitoneal
Procedure, shortened: (§1)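 BDF1 mice were implanted ip with a homogenate from 0.05 g of B-16 melanoma. Ip dosing ran on days 1-9, starting 24 h after implant, in dose-response studies following NCI protocols. The read-out was percent increase in life span (ILS). T/C ≥125% was taken as significant.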

Mus musculus [2] = species on record: Mus musculus; assay: Number of survivors of the total treated mice with B-16 melanoma, at 60 days.
Procedure, shortened: (§2)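 BDF1 mice were implanted ip with a homogenate from 0.05 g of B-16 melanoma and dosed ip on days 1-9. Cures are survivors over total at 60 days.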

Mus musculus [3] = assay: Percent increase in median life span of BDF1 mice with P-388 leukemia at dose 50 mg/kg administered intraperitoneally; conditions: BDF1, P388, ip, route intraperitoneal
Mus musculus [4] = species on record: Mus musculus; assay: Anticancer activity measured as the number of survivors of the total treated mice with P-388 leukemia at 30 days.
Procedure, shortened: (§3)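 BDF1 or CDF1 mice given 10^6 ascitic P-388 leukemia cells ip, then treated ip on days 1, 5 and 9. Cures are survivors over total treated at 30 days.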

Mus musculus [5] = assay: Percent increase in median life span of BDF1 mice with P-388 leukemia at dose 100 mg/kg administered intraperitoneally; conditions: BDF1, P388, ip, route intraperitoneal
Mus musculus [6] = assay: Percent increase in median life span of BDF1 mice with B-16 melanoma at dose 12.5 mg/kg administered intraperitoneally; conditions: BDF1, B16, ip, route intraperitoneal; procedure, shortened: as §1
Mus musculus [7] = assay: Percent increase in median life span of BDF1 mice with P-388 leukemia at dose 12.5 mg/kg administered intraperitoneally; conditions: BDF1, P388, ip, route intraperitoneal
Mus musculus [8] = assay: Percent increase in median life span of BDF1 mice with B-16 melanoma at dose 12 mg/kg administered intraperitoneally; conditions: BDF1, B16, ip, route intraperitoneal; procedure, shortened: as §1
Mus musculus [9] = species on record: Mus musculus; assay: Cures is the number of survivors of the total treated mice (12) with P-388 leukemia, at 30 days.; procedure, shortened: as §3
Mus musculus [10] = species on record: Mus musculus; assay: Cures is the number of survivors of the total treated mice (6) with P-388 leukemia, at 30 days.; procedure, shortened: as §3
Mus musculus [11] = assay: Percent increase in median life span of BDF1 mice with P-388 leukemia at dose 6.25 mg/kg administered intraperitoneally; conditions: BDF1, P388, ip, route intraperitoneal
Mus musculus [12] = assay: Percent increase in median life span of BDF1 mice with B-16 melanoma at dose 1.5 mg/kg administered intraperitoneally; conditions: BDF1, B16, ip, route intraperitoneal; procedure, shortened: as §1
Mus musculus [13] = assay: Percent increase in median life span of BDF1 mice with B-16 melanoma at dose 50 mg/kg administered intraperitoneally; conditions: BDF1, B16, ip, route intraperitoneal; procedure, shortened: as §1
Mus musculus [14] = assay: Percent increase in median life span of BDF1 mice with B-16 melanoma at dose 3 mg/kg administered intraperitoneally; conditions: BDF1, B16, ip, route intraperitoneal; procedure, shortened: as §1
Mus musculus [15] = assay: Percent increase in median life span of BDF1 mice with B-16 melanoma at dose 3.1 mg/kg administered intraperitoneally; conditions: BDF1, B16, ip, route intraperitoneal; procedure, shortened: as §1
Mus musculus [16] = assay: Percent increase in median life span of BDF1 mice with P-388 leukemia at dose 3.1 mg/kg administered intraperitoneally; conditions: BDF1, P388, ip, route intraperitoneal
Mus musculus [17] = species on record: Mus musculus; assay: Cures is the number of survivors of the total treated mice (10) with B-16 melanoma, at 60 days.; procedure, shortened: as §2
Mus musculus [18] = assay: Percent increase in median life span of BDF1 mice with P-388 leukemia administered intraperitoneally
Mus musculus [19] = assay: Percent increase in median life span of BDF1 mice with B-16 melanoma administered intraperitoneally; procedure, shortened: as §1
Mus musculus [20] = assay: Percent increase in median life span of BDF1 mice with P-388 leukemia at dose 25 mg/kg administered intraperitoneally; conditions: BDF1, P388, ip, route intraperitoneal

Cl.Cl.N=C(N/N=C/c1c2ccccc2c(/C=N/NC(=N)Nc2ccccc2)c2ccccc12)Nc1ccccc1
ILS at 6 mg/kg (Mus musculus [1]): 50% | Cures (Mus musculus [2]): 0 | ILS at 50 mg/kg (Mus musculus [3]): 67% | Cures (Mus musculus [4]): 0

CC(C)N(CC/N=C(\S)N/N=C/c1c2ccccc2c(/C=N/N/C(S)=N/CCN(C(C)C)C(C)C)c2ccccc12)C(C)C.Cl.Cl
ILS at 100 mg/kg (Mus musculus [5]): 53% | Cures (Mus musculus [4]): 0

C(=N\NC1=NCCN1)/C1c2ccccc2C(/C=N/NC2=NCCN2)c2ccccc21.Cl.Cl (stereo unspecified)
Cures (Mus musculus [2]): 0 | ILS at 12.5 mg/kg (Mus musculus [6]): 100% | ILS at 12.5 mg/kg (Mus musculus [7]): 72%

C(=N\NC1=NCCCN1)/c1c2ccccc2c(/C=N/NC2=NCCCN2)c2ccccc12.Cl.Cl
ILS at 12 mg/kg (Mus musculus [8]): 106% | Cures (Mus musculus [2]): 0 | Cures (Mus musculus [9]): 1 | ILS at 12.5 mg/kg (Mus musculus [7]): 82%

CN1CCCN=C1N/N=C/c1c2ccccc2c(/C=N/NC2=NCCCN2C)c2ccccc12.Cl.Cl
Cures (Mus musculus [10]): 1 | ILS at 6.25 mg/kg (Mus musculus [11]): 148% | Cures (Mus musculus [2]): 0 | ILS at 1.5 mg/kg (Mus musculus [12]): 80%

Cl.Cl.S=C(NCCCN1CCOCC1)N/N=C/c1c2ccccc2c(/C=N/NC(=S)NCCCN2CCOCC2)c2ccccc12
ILS at 50 mg/kg (Mus musculus [13]): 75% | ILS at 100 mg/kg (Mus musculus [5]): 53% | Cures (Mus musculus [2]): 0 | Cures (Mus musculus [4]): 0

C/N=C(\NC)N/N=C/c1c2ccccc2c(/C=N/N/C(=N/C)NC)c2ccccc12
Cures (Mus musculus [10]): 1 | ILS at 3 mg/kg (Mus musculus [14]): 111% | ILS at 6.25 mg/kg (Mus musculus [11]): 118% | Cures (Mus musculus [2]): 0

Cl.Cl.Fc1cccc2c(/C=N/NC3=NCCN3)c3ccccc3c(/C=N/NC3=NCCN3)c12
ILS at 3.1 mg/kg (Mus musculus [15]): 100% | ILS at 3.1 mg/kg (Mus musculus [16]): 115% | Cures (Mus musculus [17]): 1 | Cures (Mus musculus [4]): 0

CN(C)C(=N)N/N=C/c1c2ccccc2c(/C=N/N=C(\N)N(C)C)c2cc(Cl)ccc12.Cl.Cl
ILS at 6 mg/kg (Mus musculus [1]): 39% | Cures (Mus musculus [2]): 0 | Cures (Mus musculus [4]): 0 | ILS at 12.5 mg/kg (Mus musculus [7]): 82%

Cl.Cl.Fc1ccc2c(/C=N/NC3=NCCN3)c3cc(F)ccc3c(/C=N/NC3=NCCN3)c2c1
ILS at 3.1 mg/kg (Mus musculus [15]): 111% | ILS at 3.1 mg/kg (Mus musculus [16]): 135% | Cures (Mus musculus [10]): 1 | Cures (Mus musculus [17]): 1

Br.Br.CN(/N=C/c1c2ccccc2c(/C=N/N(C)C(=N)N)c2ccccc12)C(=N)N
ILS at 6 mg/kg (Mus musculus [1]): 50% | Cures (Mus musculus [2]): 0 | Cures (Mus musculus [4]): 0 | ILS at 12.5 mg/kg (Mus musculus [7]): 91%

Cl.Cl.Clc1cccc2c(/C=N/NC3=NCCN3)c3ccccc3c(/C=N/NC3=NCCN3)c12
Cures (Mus musculus [10]): 3 | Cures (Mus musculus [17]): 3 | ILS at 6.25 mg/kg (Mus musculus [11]): 186% | ILS at 1.5 mg/kg (Mus musculus [12]): 153%

Cl.Cl.Fc1ccc2c(/C=N/NC3=NCCN3)c3ccccc3c(/C=N/NC3=NCCN3)c2c1
ILS at 3.1 mg/kg (Mus musculus [15]): 183% | Cures (Mus musculus [17]): 4 | ILS at 6.25 mg/kg (Mus musculus [11]): 123% | Cures (Mus musculus [9]): 3

CC(C)(C)c1ccc2c(/C=N/NC3=NCCN3)c3ccccc3c(/C=N/NC3=NCCN3)c2c1.Cl.Cl
ILS (Mus musculus [18]): 0% | ILS (Mus musculus [19]): 0% | Cures (Mus musculus [2]): 0 | Cures (Mus musculus [4]): 0

COCC/N=C(\S)N/N=C/c1c2ccccc2c(/C=N/N/C(S)=N/CCOC)c2ccccc12
ILS (Mus musculus [18]): 0%

Cl.Cl.N=C(N)N/N=C/c1c2ccccc2c(/C=N/N=C(N)N)c2ccccc12
Cures (Mus musculus [10]): 3 | ILS at 3 mg/kg (Mus musculus [14]): 67% | ILS at 25 mg/kg (Mus musculus [20]): 132% | Cures (Mus musculus [2]): 0

CN(C)c1ccc(N/C(S)=N/N=C/c2c3ccccc3c(/C=N/N=C(/S)Nc3ccc(N(C)C)cc3)c3ccccc23)cc1
ILS (Mus musculus [18]): 0%

Cc1ccc2c(/C=N/NC3=NCCN3)c3ccccc3c(/C=N/NC3=NCCN3)c2c1Cl.Cl.Cl
Cures (Mus musculus [17]): 4 | Cures (Mus musculus [4]): 0 | ILS at 12.5 mg/kg (Mus musculus [6]): 220% | ILS at 12.5 mg/kg (Mus musculus [7]): 130%

Cl.Cl.Fc1cccc2c(/C=N/NC3=NCCN3)c3c(F)cccc3c(/C=N/NC3=NCCN3)c12
Cures (Mus musculus [10]): 1 | Cures (Mus musculus [17]): 5 | ILS at 50 mg/kg (Mus musculus [13]): 194% | ILS at 100 mg/kg (Mus musculus [5]): 140%

CN(/N=C/c1c2ccccc2c(/C=N/N(C)C2=NCCN2)c2ccccc12)C1=NCCN1
Cures (Mus musculus [10]): 1 | ILS at 3 mg/kg (Mus musculus [14]): 95% | ILS at 6.25 mg/kg (Mus musculus [11]): 124% | Cures (Mus musculus [2]): 0
